Our source for the IC50 values is ChEMBL document CHEMBL1154279, “Cytotoxic compounds from the stems of Cinnamomum tenuifolium” (J Nat Prod, 2009).

One assay deals with DU-145. Kind of assay: Cytotoxicity against human DU145 cells after 72 hrs by XTT assay. Particulars: DU-145, 24 h, in the assay text read “after 24 hrs” for “after 72 hrs”. Format: functional, cell-based. In general terms: Tetrazolium assays rely on reduction of a dye to a coloured formazan, in cell work by metabolically active cells.
The test system of another assay is LNCaP. Kind of assay: Cytotoxicity against human LNCAP cells after 72 hrs by XTT assay. The assay is classed as functional, cell-based. Particulars: 24 h, in the assay text read “after 24 hrs” for “after 72 hrs”. The method in brief:
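Prostate cancer cells in RPMI-1640 with 10% FBS, 37 °C, 5% CO2, grown to 70–80% confluence and treated at 0.1–100 µM for 24, 48 and 72 h. XTT labeling for 4 h at 37 °C, absorbance 450 nm (reference 650 nm) against control wells. IC50 derived from the mean of eight wells; taxol and cisplatin served as positive controls.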

In the case of `CC(C)C1=CC(=O)[C@]2(C)O[C@@]1(O)[C@@H]1[C@H](C)CC[C@@H]12` [ALPINENONE], the IC50 (as a rule, the concentration needed to halve the response being measured) in the assay with DU-145 worked out at 267 µM; with LNCaP, 67.1 µM.
`C=C1OC(=O)/C(=C/CCCCCCCCCCCCCCCCCCCCCCCCCC)[C@@H]1O` [ISOTENUIFOLIDE]: the half-maximal inhibitory concentration (IC50) is 84.1 µM with DU-145 and 42.7 µM in the assay with LNCaP.
For `C=C1OC(=O)/C(=C\CCCCCCCCCCCCC)[C@@H]1O` [OBTUSILACTONE A], in that order: 68.4 µM and 36.4 µM.
The molecule `CC(=O)O[C@H]1C(=O)[C@@]2(C)[C@H]([C@H](OC(=O)c3ccccc3)[C@]3(O)C[C@H](OC(=O)[C@H](O)[C@@H](NC(=O)c4ccccc4)c4ccccc4)C(C)=C1C3(C)C)[C@]1(OC(C)=O)CO[C@@H]1C[C@@H]2O` [PACLITAXEL] had an IC50 in the assay with LNCaP of 6.32 µM. In other words, the single-digit micromolar range.
